Values after ≈ are worked out from the molar mass of the structure shown.
Key:
Mus musculus [1] = assay: Antiinflammatory activity against carrageenan-induced hind paw oedema in mouse assessed as inhibition of swelling thickness at 100 mg/kg, po after 270 mins; type: functional; conditions: 4.5 h
Method in brief: (§1)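 Fasted mice (n = 5–6) were dosed orally with the sample in 0.5% CMC/water. One hour later, carrageenan (0.5 mg/25 µl in 154 mM saline) was injected subplantar into the right hind paw. The right-minus-left footpad thickness difference was measured with dial gauge callipers every 90 min over 6 h. Inhibition % is calculated versus vehicle control; mean ± SEM, Student's t test.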

Mus musculus [2] = assay: Antiinflammatory activity against carrageenan-induced hind paw oedema in mouse assessed as swelling thickness at 100 mg/kg, po after 360 mins; type: functional; method in brief: as §1
Escherichia coli = assay: Antibacterial activity against Escherichia coli ATCC 25922 after 24 hrs by broth microdilution test; type: functional; conditions: ATCC 25922, 24 h
Method in brief: (§2)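 NCCLS broth microdilution in Mueller-Hinton broth with an inoculum of 5 × 10^5 cfu/mL. Compounds were dissolved in DMSO, diluted in sterile water, and tested as twofold dilutions from 512 to 0.5 µg/mL. Plates were incubated at 35 °C for 24 h. MIC is the lowest concentration preventing visible growth.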

Mus musculus [3] = assay: Antiinflammatory activity against carrageenan-induced hind paw oedema in mouse assessed as swelling thickness at 50 mg/kg, po after 270 mins; type: functional; method in brief: as §1
Mus musculus [4] = assay: Antiinflammatory activity against carrageenan-induced hind paw oedema in mouse assessed as inhibition of swelling thickness at 100 mg/kg, po after 180 mins; type: functional; conditions: 3 h; method in brief: as §1
Mus musculus [5] = assay: Antiinflammatory activity against carrageenan-induced hind paw oedema in mouse assessed as inhibition of swelling thickness at 200 mg/kg, po after 90 mins; type: functional; conditions: 1.5 h; method in brief: as §1
Candida parapsilosis = assay: Antifungal activity against Candida parapsilosis ATCC 22019 after 48 hrs by broth microdilution test; type: functional; conditions: Lodderomyces parapsilosis, ATCC 22019, 48 h
Method in brief: (§3)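 Yeasts tested by NCCLS M27-A broth microdilution in RPMI 1640 (with L-glutamine, without sodium bicarbonate) with an inoculum of 0.5–2.5 × 10^3 cfu/mL. Compounds were prepared from DMSO solution diluted in water as twofold dilutions from 512 to 0.5 µg/mL. Plates were incubated at 35 °C for 48 h. MIC is the lowest concentration giving no visible growth.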

Mus musculus [6] = assay: Antiinflammatory activity against carrageenan-induced hind paw oedema in mouse assessed as inhibition of swelling thickness at 100 mg/kg, po after 90 mins; type: functional; conditions: 1.5 h; method in brief: as §1
Mus musculus [7] = assay: Antiinflammatory activity against carrageenan-induced hind paw oedema in mouse assessed as swelling thickness at 50 mg/kg, po after 360 mins; type: functional; method in brief: as §1
Mus musculus [8] = assay: Analgesic activity in mouse assessed as inhibition of hind paw lick at 100 mg/kg, ip by hot plate test; type: functional; conditions: route intraperitoneal
Enterococcus faecalis = assay: Antibacterial activity against Enterococcus faecalis ATCC 29212 after 24 hrs by broth microdilution test; type: functional; conditions: ATCC 29212, 24 h; method in brief: as §2
Mus musculus [9] = assay: Antiinflammatory activity against carrageenan-induced hind paw oedema in mouse assessed as inhibition of swelling thickness at 200 mg/kg, po after 360 mins; type: functional; conditions: 6 h; method in brief: as §1
Mus musculus [10] = assay: Antiinflammatory activity against carrageenan-induced hind paw oedema in mouse assessed as inhibition of swelling thickness at 200 mg/kg, po after 270 mins; type: functional; conditions: 4.5 h; method in brief: as §1
Pichia kudriavzevii = assay: Antifungal activity against Candida krusei ATCC 6258 after 48 hrs by broth microdilution test; type: functional; conditions: ATCC 6258, 48 h; method in brief: as §3
Candida albicans = assay: Antifungal activity against Candida albicans ATCC 90028 after 48 hrs by broth microdilution test; type: functional; conditions: ATCC 90028, 48 h; method in brief: as §3
Pseudomonas aeruginosa = assay: Antibacterial activity against Pseudomonas aeruginosa ATCC 27853 after 24 hrs by broth microdilution test; type: functional; conditions: ATCC 27853, 24 h; method in brief: as §2
Mus musculus [11] = assay: Antiinflammatory activity against carrageenan-induced hind paw oedema in mouse assessed as inhibition of swelling thickness at 200 mg/kg, po after 180 mins; type: functional; conditions: 3 h; method in brief: as §1
Staphylococcus aureus = assay: Antibacterial activity against Staphylococcus aureus ATCC 29213 after 24 hrs by broth microdilution test; type: functional; conditions: ATCC 29213, 24 h; method in brief: as §2
Mus musculus [12] = assay: Antiinflammatory activity against carrageenan-induced hind paw oedema in mouse assessed as swelling thickness at 50 mg/kg, po after 90 mins; type: functional; method in brief: as §1
Mus musculus [13] = assay: Antiinflammatory activity against carrageenan-induced hind paw oedema in mouse assessed as swelling thickness at 50 mg/kg, po after 180 mins; type: functional; method in brief: as §1
Mus musculus [14] = assay: Analgesic activity in mouse assessed as inhibition of acetic acid induced-abdominal writhing at 100 mg/kg, ip by Koster test; type: functional; conditions: Abdomen, route intraperitoneal
Mus musculus [15] = assay: Antiinflammatory activity against carrageenan-induced hind paw oedema in mouse assessed as inhibition of swelling thickness at 100 mg/kg, po after 360 mins; type: functional; conditions: 6 h; method in brief: as §1
Mus musculus [16] = assay: Toxicity in mouse assessed as ulceration effect at 200 mg/kg; type: functional, organism-based; set-up: dose 200 mg/kg
Method in brief: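 Mice given 200 mg/kg orally in the carrageenan oedema study were killed under deep ether anaesthesia 6 h after treatment. Stomachs were opened along the greater curvature and examined under a dissecting microscope for lesions or bleeding. Result is expressed as the ratio of ulcerated animals per group.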

Mus musculus [17] = assay: Antiinflammatory activity against carrageenan-induced hind paw oedema in mouse assessed as swelling thickness at 100 mg/kg, po after 270 mins; type: functional; method in brief: as §1
Mus musculus [18] = assay: Antiinflammatory activity against carrageenan-induced hind paw oedema in mouse assessed as swelling thickness at 200 mg/kg, po after 360 mins; type: functional; method in brief: as §1

Compound	inhibition in vivo at 100 mg/kg (Mus musculus [1]) [%]	MIC (Escherichia coli) [µg/mL]	Activity (Mus musculus [3]) [%]	inhibition in vivo at 100 mg/kg (Mus musculus [4]) [%]	inhibition in vivo at 200 mg/kg (Mus musculus [5]) [%]	MIC (Candida parapsilosis) [µg/mL]	inhibition in vivo at 100 mg/kg (Mus musculus [6]) [%]	Activity (Mus musculus [7]) [%]	inhibition in vivo at 100 mg/kg (Mus musculus [8]) [%]	MIC (Enterococcus faecalis) [µg/mL]	inhibition in vivo at 200 mg/kg (Mus musculus [9]) [%]	inhibition in vivo at 200 mg/kg (Mus musculus [10]) [%]	MIC (Pichia kudriavzevii) [µg/mL]	MIC (Candida albicans) [µg/mL]	MIC (Pseudomonas aeruginosa) [µg/mL]	inhibition in vivo at 200 mg/kg (Mus musculus [11]) [%]	MIC (Staphylococcus aureus) [µg/mL]	Activity (Mus musculus [12]) [%]	Activity (Mus musculus [13]) [%]	inhibition in vivo at 100 mg/kg (Mus musculus [14]) [%]	further results
CCCNC(=S)NNC(=O)Cn1c(=O)oc2ccc(C)cc21	13	256 (≈ 794 µM)	188.2	46.1	29.1	256 (≈ 794 µM)	79.8	176.7	18.1	512 (≈ 1590 µM)	6.6	11.1	256 (≈ 794 µM)	256 (≈ 794 µM)	512 (≈ 1590 µM)	25.1	256 (≈ 794 µM)	147.3	147.1	59.7	Activity (Mus musculus [2]): 80.6%
Cc1ccc2oc(=O)n(Cc3n[nH]c(=S)n3-c3ccccc3)c2c1	31.8	256 (≈ 757 µM)	157.3	63.3	53.2	128 (≈ 378 µM)	79.8	147.2	13	256 (≈ 757 µM)	5.5	16.7	128 (≈ 378 µM)	128 (≈ 378 µM)	256 (≈ 757 µM)	47.7	256 (≈ 757 µM)	122.8	115.5	49.6	inhibition in vivo at 100 mg/kg (Mus musculus [15]): 27.4%; Activity (Mus musculus [16]): Not toxic
CCNC(=S)NNC(=O)Cn1c(=O)oc2ccc(C)cc21	35.6	256 (≈ 830 µM)	139.1	36.3	19.4	256 (≈ 830 µM)	57.1	127.8	18.1	512 (≈ 1660 µM)	47.2	27.8	256 (≈ 830 µM)	256 (≈ 830 µM)	512 (≈ 1660 µM)	54.6	256 (≈ 830 µM)	116.7	21.5	44.4	inhibition in vivo at 100 mg/kg (Mus musculus [15]): 29.3%; Activity (Mus musculus [16]): Not toxic
Cc1ccc2oc(=O)n(CC(=O)N/N=C/c3ccccc3)c2c1		256 (≈ 828 µM)	108.8	30	63.5	128 (≈ 414 µM)	79.8	115	23.9	512 (≈ 1660 µM)		27.2	128 (≈ 414 µM)	128 (≈ 414 µM)	256 (≈ 828 µM)	37.8	256 (≈ 828 µM)	98.3	100.1	62.5	Activity (Mus musculus [2]): 84.5%; Activity (Mus musculus [17]): 95.4%
OC(Cn1cncn1)(Cn1cncn1)c1ccc(F)cc1F [FLUCONAZOLE]						8 (≈ 26.1 µM)							64 (≈ 209 µM)	1 (≈ 3.27 µM)							
CNC(=S)NNC(=O)Cn1c(=O)oc2ccc(C)cc21		256 (≈ 870 µM)	187.2	33.8	58	128 (≈ 435 µM)	64.7	188.9	23.9	256 (≈ 870 µM)	27.5	35.2	128 (≈ 435 µM)	128 (≈ 435 µM)	128 (≈ 435 µM)		512 (≈ 1740 µM)	118.2	125.2	61.7	Activity (Mus musculus [2]): 85.8%; Activity (Mus musculus [16]): Not toxic
Cc1ccc2oc(=O)n(Cc3n[nH]c(=S)n3C)c2c1	14.8	512 (≈ 1850 µM)	120.7	11.8	42	256 (≈ 926 µM)	79.8	97.8	2.2	> 512		15.8	512 (≈ 1850 µM)	512 (≈ 1850 µM)	512 (≈ 1850 µM)	38.6	> 512	67.5	85.1	49.6	inhibition in vivo at 100 mg/kg (Mus musculus [15]): 27.4%; Activity (Mus musculus [16]): Not toxic; Activity (Mus musculus [18]): 79.1%
Cc1ccc2oc(=O)n(CC(=O)NN)c2c1	39.4	256 (≈ 1160 µM)	108.4	70.5	65.1	128 (≈ 579 µM)	84.8	101.1	42	512 (≈ 2310 µM)	51.6	54.7	128 (≈ 579 µM)	128 (≈ 579 µM)	256 (≈ 1160 µM)		256 (≈ 1160 µM)	92.1	88.7	73.8	inhibition in vivo at 100 mg/kg (Mus musculus [15]): 27.4%
CNc1nnc(Cn2c(=O)oc3ccc(C)cc32)s1		512 (≈ 1850 µM)	106.8	21.4	63.5	256 (≈ 926 µM)	62.7	96	54.3	512 (≈ 1850 µM)	14.5	33.3	256 (≈ 926 µM)	256 (≈ 926 µM)	512 (≈ 1850 µM)	46.9	512 (≈ 1850 µM)	66	101.3	73.8	Activity (Mus musculus [2]): 106.7%; Activity (Mus musculus [17]): 110.4%
Cc1ccc2oc(=O)n(CC(=O)N/N=C/c3ccc(Cl)cc3)c2c1	5.3	> 512	111.8	5.1	17.1	256 (≈ 745 µM)	64.7	107	50.7	> 512	7.7	17.2	256 (≈ 745 µM)	128 (≈ 372 µM)	> 512	22.8	> 512	72.5	89	62.5	inhibition in vivo at 100 mg/kg (Mus musculus [15]): 4.3%
Cc1ccc2oc(=O)n(CC(=O)NNC(=S)Nc3ccccc3)c2c1		256 (≈ 718 µM)	162.6	31.3	40.3	128 (≈ 359 µM)	79.8	153.3	23.9	512 (≈ 1440 µM)	34.1	30.5	256 (≈ 718 µM)	256 (≈ 718 µM)	256 (≈ 718 µM)	53.4	256 (≈ 718 µM)		140.9	55.6	Activity (Mus musculus [2]): 79.2%; Activity (Mus musculus [17]): 92%; Activity (Mus musculus [16]): Not toxic
CC1(C)S[C@@H]2[C@H](NC(=O)[C@H](N)c3ccccc3)C(=O)N2[C@H]1C(=O)O [AMPICILLIN]																	1 (≈ 2.86 µM)				

From ChEMBL document CHEMBL1149634, “1-Acylthiosemicarbazides, 1,2,4-triazole-5(4H)-thiones, 1,3,4-thiadiazoles and hydrazones containing 5-methyl-2-benzoxazolinones: synthesis, analgesic-anti-inflammatory and antimicrobial activities” (2007)
